Measured values as given in ChEMBL document CHEMBL1138066, “Semisynthetic maytansine analogues for the targeted treatment of cancer” (J Med Chem, 2006).

Legend:
SK-BR-3 = test: Cytotoxicity against human SK-Br-3 cell line by clonogenic plating efficiency assay after 72 hrs; type: functional, cell-based; settings: SK-BR-3, 72 h
Method in brief: (§1)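 Clonogenic assay: 1000 cells per well in 6-well dishes, exposed to free maytansinoids (0 to 3 nM) for 72 h, then medium replaced with fresh medium. Colonies grown 7-10 days after plating, fixed and stained with 0.2% crystal violet in 10% formalin/PBS, counted. Surviving fraction = colonies in drug-treated wells / colonies in control wells; IC50 in nM.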

KB = test: Cytotoxicity against human KB cell line by clonogenic plating efficiency assay after 72 hrs; type: functional, cell-based; method in brief: as §1
MCF7 = test: Cytotoxicity against human MCF7 cell line by clonogenic plating efficiency assay after 72 hrs; type: functional, cell-based; settings: MCF7, 72 h
OVCAR-3 = test: Cytotoxicity against human Ovcar3 cell line by clonogenic plating efficiency assay after 24 hrs; settings: OVCAR-3, 24 h
A-375 = test: Cytotoxicity against human A375 cell line by clonogenic plating efficiency assay after 72 hrs; type: functional, cell-based; settings: A-375, 72 h
Method in brief: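 Clonogenic survival: 1000 cells per well were plated and exposed to free or antibody-conjugated maytansinoid (0 to 3 nM) for 72 h. Medium was then replaced with fresh medium, and colonies grew for a total of 7-10 days after plating. Colonies were fixed and stained with 0.2% crystal violet in 10% formalin/PBS, then counted. Surviving fraction = colonies in drug-exposed wells / colonies in control wells.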

A-431 = test: Cytotoxicity against human A431 cell line by clonogenic plating efficiency assay after 72 hrs; type: functional, cell-based; settings: A-431, 72 h
A549 = test: Cytotoxicity against human A549 cell line by clonogenic plating efficiency assay after 72 hrs; type: functional, cell-based; settings: A549, 72 h
HCT-15 = test: Cytotoxicity against human HCT15 cell line by clonogenic plating efficiency assay after 72 hrs; type: cell-based; settings: HCT-15, 72 h
SW-620 = test: Cytotoxicity against human SW620 cell line by clonogenic plating efficiency assay after 24 hrs; settings: SW-620, 24 h

| SMILES | IC50 (SK-BR-3) [nM] | IC50 (KB) [nM] | other results |
| --- | --- | --- | --- |
| COc1cc2cc(c1Cl)N(C)C(=O)CC(OC(=O)[C@@H](C)N(C)C(=O)CC[C@H](C)SSC)C1(C)OC1C(C)C1CC(O)(NC(=O)O1)C(OC)/C=C/C=C(\C)C2 (stereo partly specified) | > 3 | > 3 |  |
| COc1cc2cc(c1Cl)N(C)C(=O)CC(OC(=O)[C@H](C)N(C)C(=O)CC[C@@H](C)SSC)C1(C)OC1C(C)C1CC(O)(NC(=O)O1)C(OC)/C=C/C=C(\C)C2 (stereo partly specified) | 0.027 | 0.042 |  |
| COc1cc2cc(c1Cl)N(C)C(=O)CC(O)C1(C)OC1C(C)C1CC(O)(NC(=O)O1)C(OC)/C=C/C=C(\C)C2 (stereo unspecified) [MAYTANSINOL] | 1.2 | > 3 |  |
| COc1cc2cc(c1Cl)N(C)C(=O)CC(OC(=O)[C@H](C)N(C)C(=O)CCC(C)(C)SSCCCC(=O)O)C1(C)OC1C(C)C1CC(O)(NC(=O)O1)C(OC)/C=C/C=C(\C)C2 (stereo partly specified) | 7.1 | 23 |  |
| COc1cc2cc(c1Cl)N(C)C(=O)CC(OC(=O)[C@H](C)N(C)C(=O)CCSSc1ccccc1)C1(C)OC1C(C)C1CC(O)(NC(=O)O1)C(OC)/C=C/C=C(\C)C2 (stereo partly specified) |  | 0.1 |  |
| COc1cc2cc(c1Cl)N(C)C(=O)CC(OC(=O)[C@H](C)N(C)C(=O)CC[C@H](C)SSC)C1(C)OC1C(C)C1CC(O)(NC(=O)O1)C(OC)/C=C/C=C(\C)C2 (stereo partly specified) | 0.032 | 0.04 |  |
| COc1cc2cc(c1Cl)N(C)C(=O)CC(OC(=O)[C@H](C)N(C)C(=O)CCC(C)SSC)C1(C)OC1C(C)C1CC(O)(NC(=O)O1)C(OC)/C=C/C=C(\C)C2 (mixture of isomers) | 0.0042 | 0.011 |  |
| COc1cc2cc(c1Cl)N(C)C(=O)CC(OC(=O)[C@@H](C)N(C)C(=O)CCC(C)SSC)C1(C)OC1C(C)C1CC(O)(NC(=O)O1)C(OC)/C=C/C=C(\C)C2 (mixture of isomers) | 0.22 | 1.2 |  |
| COc1cc2cc(c1Cl)N(C)C(=O)CC(OC(=O)[C@@H](C)N(C)C(=O)CCC(C)(C)S)C1(C)OC1C(C)C1CC(O)(NC(=O)O1)C(OC)/C=C/C=C(\C)C2 (stereo partly specified) | 3.3 | > 1 |  |
| COc1cc2cc(c1Cl)N(C)C(=O)CC(OC(=O)[C@@H](C)N(C)C(=O)CCS)C1(C)OC1C(C)C1CC(O)(NC(=O)O1)C(OC)/C=C/C=C(\C)C2 (stereo partly specified) | > 3 | > 3 |  |
| COc1cc2cc(c1Cl)N(C)C(=O)CC(OC(=O)[C@H](C)N(C)C(=O)CSSC)C1(C)OC1C(C)C1CC(O)(NC(=O)O1)C(OC)/C=C/C=C(\C)C2 (stereo partly specified) [METHYLDITHIOACETYL MAYTANSINOID] |  | 0.19 |  |
| COc1cc2cc(c1Cl)N(C)C(=O)CC(OC(=O)[C@@H](C)N(C)C(=O)CCSSC)C1(C)OC1C(C)C1CC(O)(NC(=O)O1)C(OC)/C=C/C=C(\C)C2 (stereo partly specified) | 6 | 3 |  |
| COc1cc2cc(c1Cl)N(C)C(=O)CC(OC(=O)[C@H](C)N(C)C(=O)CCSSC)C1(C)OC1C(C)C1CC(O)(NC(=O)O1)C(OC)/C=C/C=C(\C)C2 (stereo partly specified) | 0.014 | 0.029 | IC50 (MCF7): < 0.03 nM; IC50 (OVCAR-3): 0.05 nM; IC50 (A-375): 0.03 nM; IC50 (A-431): < 0.03 nM; IC50 (A549): 0.12 nM; IC50 (HCT-15): 0.13 nM; IC50 (SW-620): 0.04 nM |
| COc1cc2cc(c1Cl)N(C)C(=O)CC(OC(=O)[C@H](C)N(C)C(=O)CCC(C)(C)SSC(C)(C)CCC(=O)N(C)[C@@H](C)C(=O)OC1CC(=O)N(C)c3cc(cc(OC)c3Cl)C/C(C)=C/C=C/C(OC)C3(O)CC(OC(=O)N3)C(C)C3OC13C)C1(C)OC1C(C)C1CC(O)(NC(=O)O1)C(OC)/C=C/C=C(\C)C2 (stereo partly specified) | 0.0012 | 0.0016 |  |
| COc1cc2cc(c1Cl)N(C)C(=O)CC(OC(=O)[C@@H](C)N(C)C(=O)CCCSSC)C1(C)OC1C(C)C1CC(O)(NC(=O)O1)C(OC)/C=C/C=C(\C)C2 (stereo partly specified) |  | 2 |  |
| COc1cc2cc(c1Cl)N(C)C(=O)CC(OC(=O)[C@H](C)N(C)C(=O)CCCSSC)C1(C)OC1C(C)C1CC(O)(NC(=O)O1)C(OC)/C=C/C=C(\C)C2 (stereo partly specified) | 0.038 | 0.0085 |  |
| COc1cc2cc(c1Cl)N(C)C(=O)CC(OC(=O)[C@@H](C)N(C)C(=O)CCC(C)(C)SSC)C1(C)OC1C(C)C1CC(O)(NC(=O)O1)C(OC)/C=C/C=C(\C)C2 (stereo partly specified) | > 0.3 | > 0.3 |  |
| COc1cc2cc(c1Cl)N(C)C(=O)CC(OC(=O)[C@H](C)N(C)C(=O)CCS)C1(C)OC1C(C)C1CC(O)(NC(=O)O1)C(OC)/C=C/C=C(\C)C2 (stereo partly specified) | 1.1 | 1.1 |  |
| COc1cc2cc(c1Cl)N(C)C(=O)CC(OC(=O)[C@H](C)N(C)C(=O)CCC(C)(C)SSC)C1(C)OC1C(C)C1CC(O)(NC(=O)O1)C(OC)/C=C/C=C(\C)C2 (stereo partly specified) | 0.0032 | 0.0011 |  |
| COc1cc2cc(c1Cl)N(C)C(=O)CC(OC(=O)[C@H](C)N(C)C(=O)CCSSCCC(=O)N(C)[C@@H](C)C(=O)OC1CC(=O)N(C)c3cc(cc(OC)c3Cl)C/C(C)=C/C=C/C(OC)C3(O)CC(OC(=O)N3)C(C)C3OC13C)C1(C)OC1C(C)C1CC(O)(NC(=O)O1)C(OC)/C=C/C=C(\C)C2 (stereo partly specified) | 0.1 | 0.14 |  |
| COc1cc2cc(c1Cl)N(C)C(=O)CC(OC(=O)[C@@H](C)N(C)C(=O)CC[C@@H](C)SSC)C1(C)OC1C(C)C1CC(O)(NC(=O)O1)C(OC)/C=C/C=C(\C)C2 (stereo partly specified) | 2.2 | 2.4 |  |
| COc1cc2cc(c1Cl)N(C)C(=O)CC(OC(=O)[C@H](C)N(C)C(=O)CCC(C)S)C1(C)OC1C(C)C1CC(O)(NC(=O)O1)C(OC)/C=C/C=C(\C)C2 (stereo partly specified) | 0.031 | 0.077 |  |
| COc1cc2cc(c1Cl)N(C)C(=O)CC(OC(=O)[C@H](C)N(C)C(=O)CCSSC(C)CCC(=O)O)C1(C)OC1C(C)C1CC(O)(NC(=O)O1)C(OC)/C=C/C=C(\C)C2 (stereo partly specified) | 3.4 | 1.8 |  |
| COc1cc2cc(c1Cl)N(C)C(=O)C[C@H](OC(=O)[C@H](C)N(C)C(C)=O)[C@]1(C)O[C@H]1[C@H](C)[C@@H]1C[C@@](O)(NC(=O)O1)[C@H](OC)/C=C/C=C(\C)C2 [MAYTANSINE] | 0.03 | 0.034 | IC50 (MCF7): 0.044 nM; IC50 (OVCAR-3): 0.1 nM; IC50 (A-375): 0.037 nM; IC50 (A-431): 0.04 nM; IC50 (A549): 0.16 nM; IC50 (HCT-15): 0.75 nM; IC50 (SW-620): > 0.1 nM |
| COc1cc2cc(c1Cl)N(C)C(=O)CC(OC(=O)[C@H](C)N(C)C(=O)CCC(C)(C)S)C1(C)OC1C(C)C1CC(O)(NC(=O)O1)C(OC)/C=C/C=C(\C)C2 (stereo partly specified) | 0.12 | 0.29 |  |
